Laboratory results taken from ChEMBL document CHEMBL4118197, “The discovery and preclinical evaluation of BMS-707035, a potent HIV-1 integrase strand transfer inhibitor” (Bioorg Med Chem Lett, 2018).
Values after ≈ are worked out from the molar mass of the structure shown.

Legend:
[1] = molecular target: Human immunodeficiency virus type 1 integrase (Human immunodeficiency virus 1, UniProt Q7ZJM1); experiment: Inhibition of HIV1 integrase strand transfer activity
[2] = Clearance in Sprague-Dawley rat at 1 mg/kg, iv after 4 hrs; type: ADME, organism-based; conditions: in vivo
How it was run: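 Male Sprague-Dawley rats given 1 mpk IV in PEG400/ethanol (90:10); blood sampled at 5 and 30 min and 1, 2 and 4 h post-dose; clearance from plasma profile.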

[3] = Protein binding in rat plasma; type: ADME, cell-free; conditions: read-out: PPB (converted)
[4] = Protein binding in cynomolgus monkey plasma; type: ADME, cell-free, Macaca fascicularis; conditions: read-out: PPB (converted)
[5] = Protein binding in dog plasma; type: ADME, cell-free, Canis lupus familiaris; conditions: read-out: PPB (converted)
[6] = Protein binding in human plasma; type: ADME, cell-free; conditions: read-out: PPB (converted)
HepG2 = experiment: Cytotoxicity against human HepG2 cells; type: cell-based
[7] = Lipophilicity, log D of the compound at pH 6.5; type: physicochemical; conditions: buffer
How it was run: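 LogD determined experimentally at pH 6.5.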

[8] = Dissociation constant, pKa of the compound; type: physicochemical
[9] = Ssolubility of the compound at pH 2.3; type: physicochemical; conditions: buffer
[10] = Ssolubility of the compound at pH 6.1; type: physicochemical; conditions: buffer
[11] = Permeability across apical to basolateral side in human Caco2 cells at 3 uM; type: ADME, cell-based; conditions: Caco-2, read-out: permeability
How it was run: (§1)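 Caco-2 monolayer permeability at 3 µM, apical-to-basolateral and basolateral-to-apical, reported in nm/sec.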

[12] = Permeability across basolateral to apical side in human Caco2 cells at 3 uM; type: ADME, cell-based; conditions: Caco-2, read-out: permeability; how it was run: as §1
Cytochrome P450 1A2 = molecular target: T1, Cytochrome P450 1A2 (Homo sapiens, UniProt P05177); experiment: Inhibition of human CYP1A2; type: ADME
T1 sequence (P05177 whole entry): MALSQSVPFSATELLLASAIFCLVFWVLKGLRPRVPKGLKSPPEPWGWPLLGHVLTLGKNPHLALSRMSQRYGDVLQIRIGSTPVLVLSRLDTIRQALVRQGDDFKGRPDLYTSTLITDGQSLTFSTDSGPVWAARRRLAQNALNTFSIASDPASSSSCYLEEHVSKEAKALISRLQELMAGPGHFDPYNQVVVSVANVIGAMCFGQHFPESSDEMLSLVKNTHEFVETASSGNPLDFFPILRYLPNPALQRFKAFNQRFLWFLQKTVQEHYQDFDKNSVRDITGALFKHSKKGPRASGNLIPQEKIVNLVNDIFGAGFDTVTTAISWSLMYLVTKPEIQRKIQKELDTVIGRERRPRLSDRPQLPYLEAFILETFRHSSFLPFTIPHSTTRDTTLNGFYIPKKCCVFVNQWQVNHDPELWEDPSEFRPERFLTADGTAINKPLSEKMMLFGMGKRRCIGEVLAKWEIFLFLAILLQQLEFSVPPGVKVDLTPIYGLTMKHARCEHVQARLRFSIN

Cytochrome P450 2C9 = Cytochrome P450 2C9 (Homo sapiens, UniProt P11712); experiment: Inhibition of human CYP2C9; type: ADME
Cytochrome P450 2C19 = Cytochrome P450 2C19 (Homo sapiens, UniProt P33261); experiment: Inhibition of human CYP2C19; type: ADME
Cytochrome P450 2D6 = Cytochrome P450 2D6 (Homo sapiens, UniProt P10635); experiment: Inhibition of human CYP2D6; type: ADME
Cytochrome P450 3A4 = Cytochrome P450 3A4 (Homo sapiens, UniProt P08684); experiment: Inhibition of human CYP3A4; type: ADME
[13] = molecular target: T2, Nuclear receptor subfamily 1 group I member 2 (Homo sapiens, UniProt O75469); experiment: Transactivation of human PXR; type: ADME
T2 sequence (O75469 whole entry): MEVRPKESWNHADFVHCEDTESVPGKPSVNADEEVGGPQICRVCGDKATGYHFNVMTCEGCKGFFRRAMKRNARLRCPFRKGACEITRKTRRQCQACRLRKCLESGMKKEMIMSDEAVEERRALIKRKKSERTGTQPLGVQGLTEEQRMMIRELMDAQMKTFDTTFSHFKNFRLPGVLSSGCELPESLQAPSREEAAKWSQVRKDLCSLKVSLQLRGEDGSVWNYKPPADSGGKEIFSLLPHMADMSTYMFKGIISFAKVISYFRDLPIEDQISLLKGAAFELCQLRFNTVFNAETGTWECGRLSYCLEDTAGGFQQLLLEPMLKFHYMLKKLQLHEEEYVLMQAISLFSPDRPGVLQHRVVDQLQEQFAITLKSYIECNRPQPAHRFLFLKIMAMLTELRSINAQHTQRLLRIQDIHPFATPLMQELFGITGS
How it was run: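 Human PXR transactivation assay, with potency reported as EC20A and EC60A values.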

Homo sapiens = species: Homo sapiens; experiment: Inhibition of human p-gp assessed as decrease in [3H]-digoxin transport at 10 uM
[14] = Drug metabolism in rat liver microsomes assessed as CYP-mediated metabolism by measuring compound half life; type: ADME
How it was run: (§2)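 Microsomal stability with NADPH (CYP-dependent) in rat, cynomolgus, dog and human microsomes; half-life in min.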

Salmonella typhimurium = experiment: Genotoxicity in Salmonella typhimurium TA98 at =<5000 ug/plate in presence of metabolic activators by Ames test; type: toxicity, organism-based; conditions: salmonella enterica subsp. enterica serovar typhimurium
How it was run: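 Bacterial reverse mutation (Ames) test, Salmonella typhimurium TA98 and TA100, up to 5000 µg/plate, with and without metabolic activation.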

[15] = Drug metabolism in cynomolgus monkey liver microsomes assessed as CYP-mediated metabolism by measuring compound half life; type: ADME, Macaca fascicularis; how it was run: as §2
[16] = Drug metabolism in dog liver microsomes assessed as CYP-mediated metabolism by measuring compound half life; type: ADME, Canis lupus familiaris; how it was run: as §2
[17] = Drug metabolism in human microsomes assessed as CYP-mediated metabolism by measuring compound half life; type: ADME; how it was run: as §2
CHO [18] = experiment: Genotoxicity in CHO cells at 1.4 mM after 3 hrs in presence of metabolic activators by micronucleus assay; type: toxicity, cell-based, Cricetulus griseus; conditions: chinese hamster, 1400 µM
How it was run: (§3)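 Cytokinesis-blocked micronucleus test in cultured CHO cells: up to 1.4 mM (500 µg/mL) for 3 h with metabolic activation, or up to 0.36 mM for 22.5 h without activation.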

CHO [19] = experiment: Genotoxicity in CHO cells at up to 0.36 mM after 22.5 hrs in absence of metabolic activators by micronucleus assay; type: toxicity, cell-based, Cricetulus griseus; conditions: chinese hamster; how it was run: as §3
[20] = Clearance in Sprague-Dawley rat at 0.87 mg/kg, iv; type: ADME, organism-based; conditions: in vivo
How it was run: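 Single IV (about 1 mg/kg) and oral (about 5 mg/kg) doses in rat, cynomolgus monkey and dog; CL, t1/2, Vss, Cmax, tmax, AUC and oral bioavailability F derived from plasma concentration-time data.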

Chain of Cytochrome P450 2C9 (P11712 whole entry): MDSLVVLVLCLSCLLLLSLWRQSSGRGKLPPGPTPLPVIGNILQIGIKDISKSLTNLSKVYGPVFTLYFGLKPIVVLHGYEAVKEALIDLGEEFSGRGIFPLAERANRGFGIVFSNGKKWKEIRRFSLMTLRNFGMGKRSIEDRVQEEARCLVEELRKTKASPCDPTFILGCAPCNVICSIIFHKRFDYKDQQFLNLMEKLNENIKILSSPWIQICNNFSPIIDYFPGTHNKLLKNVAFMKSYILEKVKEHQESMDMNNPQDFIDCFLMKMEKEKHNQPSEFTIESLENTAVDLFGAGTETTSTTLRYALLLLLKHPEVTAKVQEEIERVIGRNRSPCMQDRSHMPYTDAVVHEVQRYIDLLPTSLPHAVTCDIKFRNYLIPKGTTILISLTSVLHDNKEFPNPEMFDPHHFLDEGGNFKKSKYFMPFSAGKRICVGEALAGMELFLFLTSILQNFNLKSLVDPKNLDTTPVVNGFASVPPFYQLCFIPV
Chain of Cytochrome P450 3A4 (P08684 whole entry): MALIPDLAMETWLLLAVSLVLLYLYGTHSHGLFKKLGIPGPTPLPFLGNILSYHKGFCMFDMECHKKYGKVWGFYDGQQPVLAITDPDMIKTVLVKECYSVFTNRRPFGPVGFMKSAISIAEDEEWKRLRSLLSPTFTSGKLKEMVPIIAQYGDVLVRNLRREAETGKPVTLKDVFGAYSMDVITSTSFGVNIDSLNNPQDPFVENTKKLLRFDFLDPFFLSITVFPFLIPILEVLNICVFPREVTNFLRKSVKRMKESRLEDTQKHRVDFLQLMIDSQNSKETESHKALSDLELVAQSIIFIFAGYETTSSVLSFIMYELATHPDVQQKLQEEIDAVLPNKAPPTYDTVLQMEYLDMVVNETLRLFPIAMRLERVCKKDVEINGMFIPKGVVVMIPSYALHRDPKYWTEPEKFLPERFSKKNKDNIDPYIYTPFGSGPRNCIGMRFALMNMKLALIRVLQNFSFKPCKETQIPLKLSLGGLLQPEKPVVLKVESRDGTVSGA
Chain of Human immunodeficiency virus type 1 integrase (Q7ZJM1 whole entry): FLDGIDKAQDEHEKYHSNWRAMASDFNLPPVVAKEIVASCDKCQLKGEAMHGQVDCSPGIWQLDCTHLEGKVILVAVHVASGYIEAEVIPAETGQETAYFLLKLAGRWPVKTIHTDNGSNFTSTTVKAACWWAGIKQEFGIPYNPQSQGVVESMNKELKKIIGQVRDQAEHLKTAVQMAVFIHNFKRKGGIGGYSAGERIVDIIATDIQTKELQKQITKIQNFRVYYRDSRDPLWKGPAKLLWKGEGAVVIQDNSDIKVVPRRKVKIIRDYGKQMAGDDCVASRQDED
Chain of Cytochrome P450 2C19 (P33261 whole entry): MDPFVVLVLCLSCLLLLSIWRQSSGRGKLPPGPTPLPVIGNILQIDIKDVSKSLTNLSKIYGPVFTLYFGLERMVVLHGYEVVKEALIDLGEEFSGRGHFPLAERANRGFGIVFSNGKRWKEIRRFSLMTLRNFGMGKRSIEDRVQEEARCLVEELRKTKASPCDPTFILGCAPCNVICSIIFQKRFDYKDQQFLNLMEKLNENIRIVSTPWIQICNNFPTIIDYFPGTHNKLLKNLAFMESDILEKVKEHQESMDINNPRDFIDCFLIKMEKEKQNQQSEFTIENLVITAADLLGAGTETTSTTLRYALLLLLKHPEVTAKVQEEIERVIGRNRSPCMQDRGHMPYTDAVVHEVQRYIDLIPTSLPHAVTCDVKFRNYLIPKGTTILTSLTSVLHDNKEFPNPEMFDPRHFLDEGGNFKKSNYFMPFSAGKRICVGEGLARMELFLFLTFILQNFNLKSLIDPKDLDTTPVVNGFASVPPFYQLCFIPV
Chain of Cytochrome P450 2D6 (P10635 whole entry): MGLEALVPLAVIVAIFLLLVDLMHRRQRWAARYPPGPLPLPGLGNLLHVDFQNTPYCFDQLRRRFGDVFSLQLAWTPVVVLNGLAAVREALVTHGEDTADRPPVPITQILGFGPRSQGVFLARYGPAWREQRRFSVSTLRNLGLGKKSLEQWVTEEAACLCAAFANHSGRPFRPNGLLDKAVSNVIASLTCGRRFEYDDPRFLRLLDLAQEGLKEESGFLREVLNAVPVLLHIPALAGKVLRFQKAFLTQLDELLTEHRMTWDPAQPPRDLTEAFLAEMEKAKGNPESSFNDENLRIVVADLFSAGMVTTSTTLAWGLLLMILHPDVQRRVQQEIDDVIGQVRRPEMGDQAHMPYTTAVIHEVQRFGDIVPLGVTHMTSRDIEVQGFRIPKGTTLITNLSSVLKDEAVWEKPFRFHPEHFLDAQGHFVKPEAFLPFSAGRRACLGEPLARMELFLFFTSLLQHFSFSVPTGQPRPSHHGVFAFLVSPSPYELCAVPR

- IC50 [1]: 0.003 µM
- clearance [2]: 9.6 mL/min/kg
- fraction unbound [3]: 0.063
- fraction unbound [4]: 0.041
- fraction unbound [5]: 0.015
- fraction unbound [6]: 0.024
- logD [7]: 2.02
- pKa [8]: 6.6
- solubility [9]: 9 µg/mL (≈ 25.9 µM)
- solubility [10]: 21 µg/mL (≈ 60.5 µM)
- Papp A→B at 3 µM [11]: 33.4 ×10⁻⁶ cm/s
- Papp B→A at 3 µM [12]: 24 ×10⁻⁶ cm/s
- IC50 (Cytochrome P450 1A2): > 40 µM
- IC50 (Cytochrome P450 2C9): > 40 µM
- IC50 (Cytochrome P450 2C19): > 40 µM
- IC50 (Cytochrome P450 2D6): > 40 µM
- IC50 (Cytochrome P450 3A4): > 40 µM
- EC50 [13]: > 50 µM
- EC20 ([13]; human): > 50 µM
- EC60 ([13]; human): > 50 µM
- inhibition (Homo sapiens): 5%
- half-life [14]: > 2 h
- half-life [15]: 1.6 h
- half-life [16]: 1.78 h
- half-life [17]: 1.83 h
- clearance [20]: 9.7 mL/min/kg
Compound: CC1(C)OCCn2c1nc(C(=O)NCc1ccc(F)cc1)c(O)c2=O
- IC50 (HepG2): ≥ 45 µM
- Activity (Salmonella typhimurium): Non-Toxic
- Activity (CHO [18]): Non-Toxic
- Activity (CHO [19]): Non-Toxic
